In ChEMBL document CHEMBL4020804, “Minor phenolics from Angelica keiskei and their proliferative effects on Hep3B cells” (Bioorg Med Chem Lett, 2017):

Key:
Hep 3B2 [1] = experiment: Cytoprotective activity against GOX-induced cytotoxicity in human Hep3B cells assessed as LDH release at 1 uM treated for 5 hrs with 15 mU/ml GOX challenge by spectrophotometric method (reference value: 60.94 +/- 1.18%); type: functional
Hep 3B2 [2] = experiment: Cytoprotective activity against GOX-induced oxidative stress in human Hep3B cells assessed as cell survival at 0.1 uM treated for 5 hrs with 15 mU/ml GOX challenge by MTT assay (reference value: 41.51 +/- 1.39%); type: functional; details: read-out: Survival
Hep 3B2 [3] = experiment: Cytoprotective activity against GOX-induced cytotoxicity in human Hep3B cells assessed as LDH release at 100 uM treated for 5 hrs with 15 mU/ml GOX challenge by spectrophotometric method (reference value: 60.94 +/- 1.18%); type: functional
NIH3T3 [4] = experiment: Cytoprotective activity against GOX-induced oxidative stress in mouse NIH/3T3 cells assessed as cell survival at 0.1 uM treated for 5 hrs with 15 mU/ml GOX challenge by MTT assay (reference value: 42.71 +/- 2.10%); type: functional; details: NIH3T3, 5 h, read-out: Survival
Hep 3B2 [5] = experiment: Proliferative activity against human Hep3B cells assessed as cell viability at 1 uM after 4 days by cell counting method relative to control; type: functional; details: 96 h, read-out: Activity
In short: (§1)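 Hep3B kept in DMEM/10% FBS, 37°C, 5% CO2, then seeded at 1×10^5 cells/ml in medium containing compound (0.1–100 μM; DMSO-only control) in monolayer. Cells were checked daily by microscope for attachment and morphology, and counted after 4 days, in triplicate, in three independent experiments. Counts are given as % of the 0 μM group.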

NIH3T3 [6] = experiment: Cytoprotective activity against GOX-induced cytotoxicity in mouse NIH/3T3 cells assessed as LDH release at 0.1 uM treated for 5 hrs with 15 mU/ml GOX challenge by spectrophotometric method (reference value: 63.34 +/- 1.85%); type: functional
NIH3T3 [7] = experiment: Cytoprotective activity against GOX-induced oxidative stress in mouse NIH/3T3 cells assessed as cell survival at 100 uM treated for 5 hrs with 15 mU/ml GOX challenge by MTT assay (reference value: 42.71 +/- 2.10%); type: functional; details: NIH3T3, 5 h, read-out: Survival
Hep 3B2 [8] = experiment: Cytoprotective activity against GOX-induced oxidative stress in human Hep3B cells assessed as cell survival at 100 uM treated for 5 hrs with 15 mU/ml GOX challenge by MTT assay (reference value: 41.51 +/- 1.39%); type: functional; details: read-out: Survival
Hep 3B2 [9] = experiment: Proliferative activity against human Hep3B cells assessed as cell viability at 10 uM after 4 days by cell counting method relative to control; type: functional; details: 96 h, read-out: Activity; in short: as §1
Hep 3B2 [10] = experiment: Cytoprotective activity against GOX-induced oxidative stress in human Hep3B cells assessed as cell survival at 1 uM treated for 5 hrs with 15 mU/ml GOX challenge by MTT assay (reference value: 41.51 +/- 1.39%); type: functional; details: read-out: Survival
Hep 3B2 [11] = experiment: Proliferative activity against human Hep3B cells assessed as cell viability at 0.1 uM after 4 days by cell counting method relative to control; type: functional; details: 96 h, read-out: Activity; in short: as §1
Hep 3B2 [12] = experiment: Proliferative activity against human Hep3B cells assessed as cell viability after 4 days by cell counting method; type: functional, cell-based; in short: as §1
NIH3T3 [13] = experiment: Cytoprotective activity against GOX-induced cytotoxicity in mouse NIH/3T3 cells assessed as decrease in LDH release treated for 5 hrs with 15 mU/ml GOX challenge by spectrophotometric method; type: functional, cell-based
NIH3T3 [14] = experiment: Cytoprotective activity against GOX-induced oxidative stress in mouse NIH/3T3 cells assessed as increase in cell survival treated for 5 hrs with 15 mU/ml GOX challenge by MTT assay; type: functional, cell-based
In short: (§2)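 Cells plated at 7×10^4 per well; next day exposed for 5 h to compound (0.1–100 μM) with 15 mU/ml glucose oxidase in growth medium. Viability expressed relative to GOX-free cells; α-tocopherol positive control.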

Hep 3B2 [15] = experiment: Cytoprotective activity against GOX-induced cytotoxicity in human Hep3B cells assessed as LDH release at 0.1 uM treated for 5 hrs with 15 mU/ml GOX challenge by spectrophotometric method (reference value: 60.94 +/- 1.18%); type: functional
Hep 3B2 [16] = experiment: Cytotoxicity against human Hep3B cells assessed as effect on cell attachment at 0.1 to 100 uM measured every day during 4 days incubation period by microscopic method; type: cell-based; details: hep 3b2, 96 h; in short: as §1
NIH3T3 [17] = experiment: Cytoprotective activity against GOX-induced cytotoxicity in mouse NIH/3T3 cells assessed as LDH release at 1 uM treated for 5 hrs with 15 mU/ml GOX challenge by spectrophotometric method (reference value: 63.34 +/- 1.85%); type: functional
Hep 3B2 [18] = experiment: Proliferative activity against human Hep3B cells assessed as cell viability at 100 uM after 4 days by cell counting method relative to control; type: functional; details: 96 h, read-out: Activity; in short: as §1
Hep 3B2 [19] = experiment: Cytotoxicity against human Hep3B cells assessed as effect on cell morphology at 0.1 to 100 uM measured every day during 4 days incubation period by microscopic method; type: cell-based; details: hep 3b2, 96 h; in short: as §1
NIH3T3 [20] = experiment: Cytoprotective activity against GOX-induced cytotoxicity in mouse NIH/3T3 cells assessed as LDH release at 100 uM treated for 5 hrs with 15 mU/ml GOX challenge by spectrophotometric method (reference value: 63.34 +/- 1.85%); type: functional
NIH3T3 [21] = experiment: Cytoprotective activity against GOX-induced oxidative stress in mouse NIH/3T3 cells assessed as cell survival at 10 uM treated for 5 hrs with 15 mU/ml GOX challenge by MTT assay (reference value: 42.71 +/- 2.10%); type: functional; details: NIH3T3, 5 h, read-out: Survival
NIH3T3 [22] = experiment: Cytoprotective activity against GOX-induced cytotoxicity in mouse NIH/3T3 cells assessed as LDH release at 10 uM treated for 5 hrs with 15 mU/ml GOX challenge by spectrophotometric method (reference value: 63.34 +/- 1.85%); type: functional
Hep 3B2 [23] = experiment: Cytoprotective activity against GOX-induced oxidative stress in human Hep3B cells assessed as increase in cell survival treated for 5 hrs with 15 mU/ml GOX challenge by MTT assay; type: functional, cell-based; in short: as §2
Hep 3B2 [24] = experiment: Cytoprotective activity against GOX-induced oxidative stress in human Hep3B cells assessed as cell survival at 10 uM treated for 5 hrs with 15 mU/ml GOX challenge by MTT assay (reference value: 41.51 +/- 1.39%); type: functional; details: read-out: Survival
Hep 3B2 [25] = experiment: Cytoprotective activity against GOX-induced cytotoxicity in human Hep3B cells assessed as decrease in LDH release treated for 5 hrs with 15 mU/ml GOX challenge by spectrophotometric method; type: functional, cell-based
NIH3T3 [26] = experiment: Cytoprotective activity against GOX-induced oxidative stress in mouse NIH/3T3 cells assessed as cell survival at 1 uM treated for 5 hrs with 15 mU/ml GOX challenge by MTT assay (reference value: 42.71 +/- 2.10%); type: functional; details: NIH3T3, 5 h, read-out: Survival
Hep 3B2 [27] = experiment: Cytoprotective activity against GOX-induced cytotoxicity in human Hep3B cells assessed as LDH release at 10 uM treated for 5 hrs with 15 mU/ml GOX challenge by spectrophotometric method (reference value: 60.94 +/- 1.18%); type: functional

Row | Compound | Activity (Hep 3B2 [1]) [%] | viability at 0.1 µM (Hep 3B2 [2]) [%] | Activity (Hep 3B2 [3]) [%] | viability at 0.1 µM (NIH3T3 [4]) [%] | viability at 1 µM (Hep 3B2 [5]) [%] | Activity (NIH3T3 [6]) [%] | viability at 100 µM (NIH3T3 [7]) [%] | viability at 100 µM (Hep 3B2 [8]) [%] | viability at 10 µM (Hep 3B2 [9]) [%] | viability at 1 µM (Hep 3B2 [10]) [%] | viability at 0.1 µM (Hep 3B2 [11]) [%] | Activity (Hep 3B2 [12]) | Activity (NIH3T3 [13]) | Activity (NIH3T3 [14]) | Activity (Hep 3B2 [15]) [%] | Activity (Hep 3B2 [16]) | Activity (NIH3T3 [17]) [%] | viability at 100 µM (Hep 3B2 [18]) [%] | Activity (Hep 3B2 [19]) | Activity (NIH3T3 [20]) [%] | further results
1 | CC(C)C(=O)O[C@@H]1Cc2c(ccc3ccc(=O)oc23)OC1(C)C | 23.78 | 44.8 | 7.64 | 45.7 | 101 | 31.31 | 83.1 | 82.3 | 110 | 56.1 | 100 | Dose-dependent effect | Dose-dependent effect | Dose-dependent effect | 28.99 | Non-Toxic | 25.89 | 147 | Non-Toxic | 8.13 | viability at 10 µM (NIH3T3 [21]): 67.4%; Activity (NIH3T3 [22]): 19.53%; Activity (Hep 3B2 [23]): Dose-dependent effect; viability at 10 µM (Hep 3B2 [24]): 66.5%; Activity (Hep 3B2 [25]): Dose-dependent effect; viability at 1 µM (NIH3T3 [26]): 55.6%; Activity (Hep 3B2 [27]): 18.04%
2 | C=C(C)[C@H]1CC[C@](C)([C@@H](O)Cc2c(O)ccc(C(=O)/C=C/c3ccc(O)cc3)c2O)O1 (racemic) | 20.91 | 45.2 | 6.99 | 44.9 | 101 | 28.31 | 81.8 | 76.8 | 102 | 60.5 | 100 | Dose-dependent effect | Dose-dependent effect | Dose-dependent effect | 26.09 | Non-Toxic | 20.91 | 116 | Non-Toxic | 6.22 | viability at 10 µM (NIH3T3 [21]): 66.4%; Activity (NIH3T3 [22]): 15.76%; Activity (Hep 3B2 [23]): Dose-dependent effect; viability at 10 µM (Hep 3B2 [24]): 65.4%; Activity (Hep 3B2 [25]): Dose-dependent effect; viability at 1 µM (NIH3T3 [26]): 61.4%; Activity (Hep 3B2 [27]): 14.03%
3 | O=C(CCc1ccc(O)cc1)c1ccc(O)cc1O [DAVIDIGENIN] | 18.61 | 59.3 | 4.16 | 60.6 | 106 | 24.04 | 123 | 104 | 116 | 83.4 | 104 | Dose-dependent effect | Dose-dependent effect | Dose-dependent effect | 22.37 | Non-Toxic | 15.74 | 140 | Non-Toxic | 3.1 | viability at 10 µM (NIH3T3 [21]): 113%; Activity (NIH3T3 [22]): 12.69%; Activity (Hep 3B2 [23]): Dose-dependent effect; viability at 10 µM (Hep 3B2 [24]): 94.9%; Activity (Hep 3B2 [25]): Dose-dependent effect; viability at 1 µM (NIH3T3 [26]): 84%; Activity (Hep 3B2 [27]): 11.83%
4 | CO[C@H]1c2c(ccc3ccc(=O)oc23)O[C@@H]1C(C)(C)O | 10.56 | 69.2 | 2.59 | 69 | 118 | 15.41 | 129 | 112 | 147 | 87.1 | 106 | Dose-dependent effect | Dose-dependent effect | Dose-dependent effect | 14.07 | Non-Toxic | 6.59 | 163 | Non-Toxic | 1.89 | viability at 10 µM (NIH3T3 [21]): 118%; Activity (NIH3T3 [22]): 4.2%; Activity (Hep 3B2 [23]): Dose-dependent effect; viability at 10 µM (Hep 3B2 [24]): 100%; Activity (Hep 3B2 [25]): Dose-dependent effect; viability at 1 µM (NIH3T3 [26]): 93%; Activity (Hep 3B2 [27]): 5.66%
